According to ChEMBL document CHEMBL3352531, “Syntheses, neural protective activities, and inhibition of glycogen synthase kinase-3β of substituted quinolines” (Bioorg Med Chem Lett, 2014):

Tests used:
[1] = Neuroprotective activity in oligomeric amyloid beta peptide-induced human MC65 cells assessed as cell viability by MTT assay; assay type: functional, cell-based
Outline: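 Protection against Aβ oligomer-induced toxicity in MC65 cells, reported as EC50 (median effective concentration).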

[2] = Cytotoxicity against human MC65 cells by MTT assay; assay type: cell-based; conditions: read-out: TC50 (the source's name)
Outline: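 MC65 cells kept with tetracycline in the medium to suppress C99 production, so the cells survive and compound toxicity alone is measured. Reported as TC50 (median toxic concentration).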

[3] = Drug uptake in CD1 mouse kidney at 5 mg/kg, po daily for 75 days; assay type: ADME, organism-based; parameters: dose 5 mg/kg, route oral; conditions: read-out: Drug uptake
Outline: (§1)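 CD1 mice received 5 mg/Kg by oral gavage once daily for 75 days (four treated, two untreated). Compound in tissues and plasma was quantified by a previously reported procedure and expressed in µM as mean ± standard deviation (n = 4).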

[4] = system: Lung; test: Drug uptake in CD1 mouse lung at 5 mg/kg, po daily for 75 days; assay type: ADME, organism-based; parameters: dose 5 mg/kg, route oral; conditions: in vivo, 1800 h; outline: as §1
[5] = Drug uptake in CD1 mouse pancreas at 5 mg/kg, po daily for 75 days; assay type: ADME, organism-based; parameters: dose 5 mg/kg, route oral; conditions: read-out: Drug uptake; outline: as §1
[6] = system: Mus musculus; test: Toxicity in CD1 mouse assessed as effect on locomotion at 5 mg/kg, po daily for 75 days by Versamax chamber test; assay type: organism-based; parameters: dose 5 mg/kg, route oral; conditions: in vivo, 1800 h
Outline: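 After 75 days of daily 5 mg/Kg oral gavage, control and treated mice were acclimatized for 15 min in a Versamax chamber, then their movements were monitored. Measures were clockwise and counter-clockwise activity, total distance, rest time, and vertical and horizontal activity, compared against control.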

[7] = system: Mus musculus; test: Toxicity in CD1 mouse assessed as effect on aspartate aminotransferase activity at 5 mg/kg, po daily for 75 days; assay type: organism-based; parameters: dose 5 mg/kg, route oral; conditions: in vivo, 1800 h
Outline: (§2)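 After 75 days of daily oral gavage at 5 mg/kg, mice were sacrificed and blood was drawn from the heart into a heparinized syringe. Plasma was separated at once by centrifugation at 10,000 x g for 5 min. ALT and AST activities were measured with a commercial kit and compared between control and treated mice.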

[8] = Drug uptake in CD1 mouse brain at 5 mg/kg, po daily for 75 days; assay type: ADME, organism-based; parameters: dose 5 mg/kg, route oral; conditions: read-out: Drug uptake; outline: as §1
[9] = system: Mus musculus; test: Toxicity in CD1 mouse assessed as effect on alanine transaminase activity at 5 mg/kg, po daily for 75 days; assay type: organism-based; parameters: dose 5 mg/kg, route oral; conditions: in vivo, 1800 h; outline: as §2
[10] = Drug uptake in CD1 mouse liver at 5 mg/kg, po daily for 75 days; assay type: ADME, organism-based; parameters: dose 5 mg/kg, route oral; conditions: read-out: Drug uptake; outline: as §1
[11] = Drug uptake in CD1 mouse plasma at 5 mg/kg, po daily for 75 days; assay type: ADME, organism-based; parameters: dose 5 mg/kg, route oral; outline: as §1

| SMILES | EC50 [1] | CC50 [2] | also measured |
| --- | --- | --- | --- |
| COc1cc(NCCCN)c2nccc(C)c2c1Oc1cccc(C(F)(F)F)c1 | 150 nM | 2100 nM | – |
| COc1cc(NC(=O)c2ccco2)c2nccc(C)c2c1Oc1cccc(C(F)(F)F)c1 | 3470 nM | > 50000 nM | – |
| COc1cc(NCCCN)c2nccc(C)c2c1Oc1ccccc1 | 420 nM | 8160 nM | – |
| COc1cc(NCCCN)c2nccc(C)c2c1Oc1cccc(F)c1 | 600 nM | 7280 nM | – |
| COc1cc(NCc2ccc(O)cc2)c2nccc(C)c2c1 | 2620 nM | 20500 nM | – |
| COc1cc(NCc2ccc(O)cc2)c2nccc(C)c2c1Oc1cccc(F)c1 | 700 nM | 2600 nM | – |
| COc1cc(CNc2cc(OC)c(Oc3cccc(C(F)(F)F)c3)c3c(C)ccnc23)cc(OC)c1O | 480 nM | 2910 nM | – |
| COc1cc(NCc2ccc(O)cc2)c2nccc(C)c2c1Oc1ccccc1 | 530 nM | 4010 nM | – |
| COc1cc(NCc2cc3ccccc3o2)c2nccc(C)c2c1Oc1cccc(C(F)(F)F)c1 | 460 nM | > 50000 nM | – |
| COc1cc(NCCCN)c2nccc(C)c2c1 | 17600 nM | > 50000 nM | – |
| Cc1ccnc2c(NCc3ccc(O)cc3)cc(O)c(Oc3cccc(C(F)(F)F)c3)c12 | – | 3310 nM | – |
| COc1cc(NCc2nccs2)c2nccc(C)c2c1Oc1cccc(C(F)(F)F)c1 | 2390 nM | 20300 nM | – |
| COc1cc(NCc2ccc(-c3ccccc3)s2)c2nccc(C)c2c1Oc1cccc(C(F)(F)F)c1 | 390 nM | 14500 nM | – |
| COc1cc(NCCC(N)=O)c2nccc(C)c2c1Oc1cccc(C(F)(F)F)c1 | 500 nM | > 50000 nM | – |
| COc1cc(NCc2ccc(O)cc2)c2nccc(C)c2c1Oc1cccc(C(F)(F)F)c1 | 120 nM | 1380 nM | concentration at 1800 h [3]: 16.1 µM; Drug uptake [4]: NotTraceable; concentration at 1800 h [5]: 26.5 µM; Activity [6]: Non-toxic; Activity [7]: Non-toxic; concentration at 1800 h [8]: 24.4 µM; Activity [9]: Non-toxic; concentration at 1800 h [10]: 7.1 µM; concentration at 1800 h [11]: 4.5 µM |
| COc1cc(NCc2cccc3cccnc23)c2nccc(C)c2c1Oc1cccc(C(F)(F)F)c1 | 190 nM | > 50000 nM | – |
